Measurements taken from the EternaBench riboswitch data.

Test system: MS2 coat protein
Assay: apparent Kd, MS2 coat protein; higher = weaker binding; RNA-MaP array; FMN 200 µM where present
Method in brief: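 Two titrations, one without ligand and one with constant ligand, were run with SNAP-549-labelled MS2 coat protein from 0.7 or 1.5 nM, doubling to 3 µM. The targets were designs transcribed by stalled E. coli RNA polymerase on Illumina sequencing-chip clusters, in 100 mM Tris-HCl pH 7.5, 80 mM KCl, 4 mM MgCl2, BSA, DTT, yeast tRNA and Tween-20. The apparent Kd is the median of filtered per-cluster binding-curve fits, with green signal normalised to red-channel RNA signal and control-cluster median Fmax.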

[1] = designed as: OFF switch for flavin mononucleotide, no ligand
[2] = ligand present: flavin mononucleotide, designed as: OFF switch for flavin mononucleotide
[3] = designed as: ON switch for flavin mononucleotide, no ligand
[4] = ligand present: flavin mononucleotide, designed as: ON switch for flavin mononucleotide

Sequence	apparent Kd [1] [nM]	apparent Kd [2] [nM]	apparent Kd [3] [nM]	apparent Kd [4] [nM]
UUAUAUAGAGUGAGGAUAUGCUGGUCCUUGGAUCAGCAGAAGGCACAUGAGGAUCACCCAUGUAAUAUAAUAUU	22.4	42		
GCCUCAAGUGAAGGAUAUACGAGGCCAAAUACAGUAGAAGGUCACAUGAGGAUCACCCAUGUCCCAAAGGGUGCGCAUGCGCUC	40.4	210		
AAAAAACAUGAGGAUCACCCAUGUAAAAAAAUCGCAGGAUAUAGGGUCGCGAAAGCGACCCUAGAAGGGCGAUCCU			260	87.7
UUUGAUAGCACAGGAUAUUGUCAUUUGAGUUGUCAAGAAGGGUGUACAUGAGGAUCACCCAUGUAAUGGUUGCCUCGCUGACUU	175	279		
UCUACAUAAAUUCAUCAAUACAGAAAGGAUAUGAGAUACAUGAGGAUCACCCAUGUGCAUGUGAAUUAGAAGGUUCAAUUAACU	14.4	11.1		
CGCAACUCAGAUCUUUUUAACAUGAGGAUCACCCAUGUAUUGAGAAGGAGGAAGAAGAGAGAUUCCUAGGAUAUCAGAGUUGCG	5.4	6.14		
AAAAAACAUGAGGAUCACCCAUGUCCUCGGACGUGAGGAUAUGUACAGACUUCGGUCUGUACAGAAGGCACGUCAA			512	446
UGAACUAUGUAGAAGGCCCACAUUUAUAUGUAGGGAGGAUAUACAUGAGGAUCACCCAUGUAAAGAGCAAGAGGAUUUGACAGA	10.7	19.6		
AACACAACAUGAAACAUGAGGAUCACCCAUGUUGUUUGUAAUCAGGAUAUGAUCUCAAGAAUGAAUUAGAAGGGAUAUGGAUUU			31.8	39.6
CUCCUACAUGAGGAUCACCCAUGUCAGGAUAUCUCAGUGGCACCUAAAUUCGCCACCCAGAGAAGGGACGUGCA	13.9	16.6		
AUAUAGCGAGGAUAUACAUGAGGAUCACCCAUGUGGUAGUAGAUACGGUAGGGCUAGUGUAGAAGGUGUUAUGA	139	87.9		
GUAGCUAUCGGAGGAUAUUCAUACCGGAAACGGACAUGAGGAUCACCCAUGUGCGGAAACGCUUGGGAGAAGGCCGAUAGCUAC			247	19.4
UAGUUUUAGCGAGGAUAUCGUAUGUUUAAUUUUUUAUAUUGUUUACAUGAGGAUCACCCAUGUUACGAGAAGGCGCAUGGGAUU			388	100
GGUCGUCACAUUAACAUGAGGAUCACCCAUGUGAAAACACAUGAGGAUAUGCAUCCUAAUUGGAUGCAGAAGGCAUGGACGACC			24.7	6.28
ACGUUUUAUGCAGGAUAUUGACAUAUAUUUAAACAAGAAGGGCAUUACAUGAGGAUCACCCAUGUUAUCAUGGUAUUUAAGUUC	64.1	63.2		
ACUAGAUGAGGAUAUGCAUAUUUUCGUGUUCUUCUAGAUUAACAUGAGGAUCACCCAUGUAGAAGGCGUCAUUA	16.5	20.3		
UGUCGGAGCAGAGGAUAUAACAUGAGGAUCACCCAUGUAUGAACCAAUAGCUGGAAACAGCAAUGUAAGAAGGCUGCUCCGACA	5.8	6.69		
UGCCAGUUAGGAUAUGACUCGACAGACAUGAGGAUCACCCAUGUCCGAGUGUGUGUUUUUUCAGAAGGGACGGCCC	25.1	30.4		
GAUAGACAUGAGGAUCACCCAUGUGAGGAUAUGCGUACGUUGUCCGUAGGCGACGUGCGCAGAAGGCGCGAGGU	55.9	88.3		
AACAGUGCUAAUAAAUAAGAUCUACAUGAGGAUCACCCAUGUAAGGAUAUCGUCAGGAAUACUGACGAGAAGGUACAUGCACUG	15	25.9		
UCGAUGCUAGGAUAUACGUAUACCUCCACCGUUGAUUCCUCACAUGAGGAUCACCCAUGUAGAAGGAGCAUCUA	79.8	137		
AAAAAGCGAGGAUAUACAUGAGGAUCACCCAUGUCAAAAGAAUAUAAAGAAAUAGGAAGUAGAAGGCGCAAAAA	55.9	56		
AAAUUAGGGAGAGGAUAUUGACAUGAGGAUCACCCAUGUAUUUGGGAGUGUUUACUGAAUUCUUACGAGAAGGCUUACGAAAUU	320	255		
GUUCCACAUGAGGAUCACCCAUGUGAGGAUAUGGAUUCGCUGGCCGUAGCCAGUGGAUCCAGAAGGCGCGUGAU	77.4	96.6		
GGUGCUCAAAGAGUACCAAUACGAACAUGAGGAUCACCCAUGUAGGAUAUGCUACUCAAAGAGUAGCAGAAGGACAUGUGCCUA	16.4	116		
CUCAUGUGAGGAUAUAGUACUUCUUCUAUUAUUAUUGAGUACUAGAAGGCACAUGAGGAUCACCCAUGUAGUAC	16	16.3		
UUGAAUUGAAACAUGAGGAUCACCCAUGUGUCAUAAUUGACAUAGGAUAUGUAUAUACUUUUAUAAUAGAAGGAUGACGAUACU			15.6	12.7
GAGUCGAGUAAUAAAUAAGAUCUACAUGAGGAUCACCCAUGUAAGGAUAUGCAGUGGAAUACACUGCAGAAGGUACAUCUCGAC	15.1	33.4		

Sequence	apparent Kd [1] [nM]	apparent Kd [2] [nM]	apparent Kd [3] [nM]	apparent Kd [4] [nM]
CGGAGGUCAGGAUAUGCAUGGCGGGACUUGCGUCGUGGCGUGCAGAAGGGACAUGAGGAUCACCCAUGUGGAGU	147	216		
GCGUAUAUAAGAUUUAUAAAACAGUCAGAAGGUGAUAAGACGACAUGAGGAUCACCCAUGUAAUUCAAGGAUAUGAUCAUACGC			54.3	23.3
CUAGUAUAUCAGGAUAUGAUUUUAUAUAUUGGAUCAGAAGGGAUAACAUGAGGAUCACCCAUGUUGUGGAGUGA	110	360		
UUGGACGCCGUAGGAUAUGUAGGAUAUUCCUACAUGAGGAUCACCCAUGUUGACAUGGAAGAAGGACAGAAGGACGAUGUCCAU			277	4.78
CCAGCAAAAGUGAGGAUAUGCUGGUCCUUGGAUCAGCAGAAGGCACAUGAGGAUCACCCAUGUCGUGGAGCUGG	26.2	55.3		
GCAGCUAAUGCAGGAUAUCAGCACGUGUAGUGCUGAGAAGGGCACAUGAGGAUCACCCAUGUGAUCAAUUAAUUUUAAUGCUGC	29	159		
UGUUGUAUUACAGGAUAUCUAGUAUUUUUUUUUAGAGAAGGGUAUUCACAUGAGGAUCACCCAUGUAUAUACGAGGAAGUUGUG			67.1	71.1
UGUCGGAGCAGAGGAUAUUACAUGAGGAUCACCCAUGUAUGAACCAAUAGCUGGAAACAGCAAUGUAAGAAGGCUGCUCCGACU	13	174		
GGUCCUUCUGUUAGGAUAUGCUUUGGGCUUCCGCAGUAGAAGGAACAUGAGGAUCACCCAUGUCCGAUGCCGUC	86	88.1		
ACCAACAGGGUUGGUACCGGCGCGCAGGAUAUGCUUGCCUACAUGAGGAUCACCCAUGUCUAAAUGCAGAAGGGUGAGCUGAGC			193	114
AUGCUAGUGUGAGGAUAUCAACAUGAGGAUCACCCAUGUUGGAAGUACACGACAUGCGGUACAGGUGAGAAGGUACAUUAGCAU	27.4	53.2		
GCGUUCAUGUAGAAGGUACCUACAACAAAUUAUAACCGCUAGACACAUGAGGAUCACCCAUGUUGUAAGGAUAUACAUGAACGC			25.2	17.1
GAUUGUUUUUAGAAGGUGCCGACGAGAGUCGCAACAUGAGGAUCACCCAUGUGUCGGUGACGACGCAAGGAUAUGGAGGUGGUU			174	79.8
AAUUGAAACGUAGGAUAUCGCAAAGAUCUAGAACGAGAAGGACGUACAUGAGGAUCACCCAUGUUAAAUGGUGAAGAUUAGAUG	768	916		
UUAGCAUACCGAGGAUAUUCAUAUAAUAAAUAAACAUGAGGAUCACCCAUGUGGCGAAAGCCUAGGGAGAAGGCGGAAUGCUAU			197	24.6
CUGUUAUAGGUCCAUUUUUUCAACAUGAGGAUCACCCAUGUGCAGGAUAUCGUGAUAAUUUUCAUCGAGAAGGGCAUAGUCACG	24.9	40.1		
AGCUAGUCAGGAUAUACGAAAAUGUCAGAGGCUGUGAAGGGACAUGAGGAUCACCCAUGUAGAAGGGACUAGCA	96.8	136		
UGUCCAUAGCAGAAGGACAUGAGGAUCACCCAUGUAAUCAUACAAAUAAAUGUAGGAUAUGCUAUGGACUAAGAGCGAAAGCUC	6.24	7.26		
AGCCUACAUGAGGAUCACCCAUGUCAGGAUAUCUCGCGACGUGUCGGGUUCACGUUGCAGAGAAGGGACUCGGG	50.7	67.3		
GGCUACGUUUCGUAGCAGCUAGGUGAGGAUAUUCAAUUUUUCACAUGAGGAUCACCCAUGUAUGUGAAGAAGGCGCCUAGAAAG			12.6	4.85
ACAUGAGGAUCACCCAUGUACAUGGGUUUAAUUGUUUGUUACUAGGAUAUGUAUUUGAAUUUACAACAGAAGGAGUAUUAAUGU	985	414		
GGGCCCGGAGGAUAUACAUGAGGAUCACCCAUGUAGGGCCCGGGUAUUUUUGGGCCCUGUAGAAGGUUGGGCCC	11.5	12.2		
ACCAAUGCAGGAUAUACAUGAGGAUCACCCAUGUAUAACCUACAUAGAUGAUCAUCAUGUAGAAGGGCAAUGGA	13.1	12.1		
GCUUAUAGAGGAUAUACAGAUUAUUACAUGAGGAUCACCCAUGUUCUUCAAUGUAUAUAUGUAGAAGGCUAAGGAU	61.5	257		
AGAGGUCUCUGUGAUAACGGUACGAAGGAUAUGCAUGGAUGGGCCGAGACAUGAGGAUCACCCAUGUAGAAGGUCGAUGCGCGU	51	65.7		
GCCUUAUCUGUCAGGAUAUACAAUAAAAUAAUUUUGUAGAAGGGACAUGAGGAUCACCCAUGUACAUUACAUUG	58.3	257		
GUCGGAAACGACAAGUCAGCUCGUGAGGAUAUACAAUAUUAAAAGAUCACAUGAGGAUCACCCAUGUAGAAGGCACGAGCUGAU	31.7	442		
